In ChEMBL document CHEMBL4513216, “Probing the Open Global Health Chemical Diversity Library for Multistage-Active Starting Points for Next-Generation Antimalarials” (ACS Infect Dis, 2020):

Assay: Toxicity liver stage against HepG2, at 10uM
Type: cell-based
Design: test concentration 10 uM, cell line HepG2-A16-CD81EGFP
Details: human, HepG2-A16-CD81EGFP cells; read-out: INHIBITION
Procedure, shortened: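 Uninfected HepG2-A16-CD81EGFP cells, 3 × 10^3 per well, 1536-well, plated on prespotted compound at 10 μM final, parasite-free screening media added to match infected plates; puromycin 10 μM positive, DMSO 0.5% negative; run in parallel with 48 h PbLuc assay at 37 °C, 5% CO2; viability by CellTiter-Glo luminescence, normalized to controls.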

SMILES | cytotoxicity at 10 µM [%]
CCN(CC1CCOC1)C(=O)c1cc(OC)c2c(c1)OCCO2 (stereo not given) | -7.35
Cc1cnc(C(=O)N2CCCC(c3c(C)c(=O)nc4n3CCC4)C2)cn1 (stereo not given) | -26.5
O=C(NCCOc1ccc2c(c1)OCO2)C1CC(=O)N(CC2CC2)C1 (stereo not given) | -6.63
O=c1oc(-c2cccs2)nn1CC(O)c1ccc(F)cc1 (stereo not given) | 20.4
Cc1cc(C2CCCN2CCCc2nc3ccccc3o2)on1 (stereo not given) | -5.58
COCCN(C)C[C@H]1C[C@H](CO)CN(C(=O)c2ccc(=O)n(C)c2)C1 | -1.06
CCC(C(=O)N1CCCSCC1)N1CCCC1=O (stereo not given) | 6.27
O=C(NCCn1ccnc1)c1ccn(-c2ccccc2)n1 | 0.449
CC(C)NC(=O)c1nc(Cn2c(C(F)(F)F)nc3ccccc32)no1 | 20.7
Cc1ccc(CN2CCC3(CCCN3C(=O)C(C)C)CC2)o1 | -5.9
CCn1cnnc1C1CCN(C(=O)c2cc(C)n(CC)c2C)CC1 | -6.08
CN(C)c1ncccc1CNC(=O)N1CCCC1c1cccs1 (stereo not given) | -12
Cc1nc(CN2CC[C@@H]3[C@@H](CCC(=O)N3CCc3c[nH]cn3)C2)co1 | 2.62
Cc1cnc(N2CC[C@@H]3OC(COCC(=O)N(C)C)CC[C@@H]32)nc1 (stereo not given in full) | 7.98
COc1ccc(-c2n[nH]cc2CN(C)CCC2CCOCC2)cc1F | -6.57
c1ccc(C[C@H]2CN(Cc3nccs3)CC[C@@H]2OCC2CC2)cc1 | -62.3
COc1ccnc(NC(=O)c2cnccn2)c1 | 7.97
O=C1COC2(CCN(Cc3cccnc3)CC2)CN1c1ccccc1 | -113
O=C(NCCOc1cccc(Cl)c1)C1CC(=O)N(CC2CC2)C1 (stereo not given) | -0.98
Cc1nn(C)c(C)c1C(=O)N1CCN(C(=O)CC2CCCCC2)CC1 | -2.55
CC[C@H]1CN(S(=O)(=O)c2ccc(OC)cc2)CC[C@H]1CC(=O)O | 7.28
CCc1cnc2c(c1Nc1ccncc1)c(=O)n(C)c(=O)n2C | 1.86

SMILES | cytotoxicity at 10 µM [%]
c1ccc(-n2ncc(CNCC3CCCN3c3cccnn3)n2)cc1 (stereo not given) | -6.71
Cc1nc2c(c(NC3CC3)n1)CCN(C(=O)C1(C#N)CC1)CC2 | -104
Cc1ccc(F)c(NCc2ccc(C(=O)N(C)C)[nH]2)c1 | 4.96
c1csc(CN2CCCN(c3ncnc4[nH]ccc34)CC2)c1 | 5.51
CC1CN(C)CCN1C(=O)c1ccn(-c2ccccc2)n1 (stereo not given) | 0.533
Cn1cc2c(n1)C(COCC1CC1)CN(Cc1ccccn1)C2 (stereo not given) | -1.8
CN(C)CC1(O)CCCN(Cc2cnc(-c3ccco3)nc2)CC1 (stereo not given) | -8.58
CCCn1cc(-c2ccnc(NC3CCCc4ccccc43)n2)c(C)n1 (stereo not given) | 81.4
CN(C)S(=O)(=O)N1C[C@H]2CCC[C@@]2(COCC2CCOCC2)C1 | 7.45
C[C@@H]1CN(Cc2ccncc2)C[C@@]1(O)C1CC1 | -5.08
COc1ccc(CN2CCC3(CC2)CCN(c2cnn(C)c2)C3=O)cc1 | -85.6
COCC(=O)N1CCC2(CCC2N(C)Cc2ccco2)CC1 (stereo not given) | 0.169
COCC1c2c(cnn2C)CCN1Cc1ccco1 (stereo not given) | 2.32
CC(C)C1CCN(C(=O)NCC(=O)N(C)CC(F)(F)F)CC1 | 20.7
CC(=O)N(C)c1nc(Cn2nnnc2C(C)(C)C)cs1 | 6.56
CCOC1CCC2(CCN(C(=O)c3c[nH]cn3)CC2)c2ccccc21 (stereo not given) | 7.5
COc1c(C2CCCN2C(=O)c2sc(C)nc2C)c(C)nn1C (stereo not given) | 3.62
CN(Cc1cnn(C)c1)C1CCN(c2cccc(-c3cscn3)c2)CC1 | -0.724
Cc1ccc(S(=O)(=O)N2CCCC3(CCCN3S(C)(=O)=O)C2)cc1F (stereo not given) | 2.05
c1coc(CN2CCn3c(CN4CCOCC4)nnc3C2)c1 | 9.1
CC(=O)N1CCN([C@@H]2CC[C@@H](N(C)C(=O)C3CCCCC3)[C@H]2O)CC1 | -10.6
COc1cccc(OCC2CCCN(C3CCN(C(C)=O)CC3)C2)c1 (stereo not given) | -18.3

SMILES | cytotoxicity at 10 µM [%]
Cc1nc(CN2CCCc3cc(OC(F)(F)F)ccc32)oc1C | 0.889
CCOCc1nc2c(c(NC(CC)c3cccnc3)n1)CCNCC2 (stereo not given) | -4.28
Cc1ccc2c(n1)N(Cc1csc(C)n1)CCN(C1CCOC1)C2 (stereo not given) | 9.28
N[C@@H](Cc1ccccc1)c1nnc(S(=O)(=O)Cc2cccc(Cl)c2)o1 | 7.87
CN(C)C(=O)CN1CCO[C@H]2CN(Cc3cccc(F)c3)C[C@H]21 | -97.2
CC(C)C(=O)NCCNC(=O)C(C)OCC(F)(F)F (stereo not given) | -5.56
CC(C)N1CC(n2ccnc2-c2nccn2C)CC1=O (stereo not given) | -0.371
Cn1ccc2c(-c3ccc(NC4CC4)nn3)ccnc21 | 10.4
Cc1nc(-c2ccsc2)ccc1C(=O)NCC(C)N1CCOCC1 (stereo not given) | -3.92
CN(C)C(=O)N1CCC2(CCC(C(=O)N3CCCC3)O2)CC1 (stereo not given) | -0.125
Cc1noc(CS(=O)(=O)C(C)C(=O)N(C)c2ccccc2)n1 (stereo not given) | 9.26
O=C(NC1CCCC1)c1n[nH]c2c1CNCC2 | 0.582
CCOc1ccc(S(=O)(=O)NCCc2ccc(N(C)C)cc2)cc1C | -6.48
NC(=O)C1CCN(c2ccc(C(=O)N3CCc4ccccc43)cn2)C1 (stereo not given) | -1.29
O=C(c1cccc(F)c1)N1CCOC(c2nc(-c3ncccn3)no2)C1 (stereo not given) | 5.3
CC(C)=CCN1C[C@@H]2CC[C@H]1CN(CCC(=O)NCc1ccco1)C2 | -3.08
COCCCNC(=O)CN(C)C(C)c1nc(C)no1 (stereo not given) | 8.8
O=C(c1[nH]nc(C2CC2)c1Cl)N1CCN(C2CC2)C(=O)C1 | -4.81
Cc1ccc(OCc2ccc(C(=O)O)s2)cc1C | 9.18
Cc1ccc(N2CCc3ncc(CNc4ccccn4)n3CC2)nn1 | 5.41
O=C(Nc1cccnc1)[C@H]1COC[C@H]2CN(C3CCCC3)C[C@H]21 | -20.1
CC(C)NC(=O)c1cc2c(s1)CCN2c1ncccn1 | -123

SMILES | cytotoxicity at 10 µM [%]
CCOC(=O)CSc1nnc([C@@H](N)C(C)CC)o1 (stereo not given in full) | 2
CN1CCC(n2nc(Cc3cccc(Cl)c3)nc2Cn2ccnc2)CC1 | 10.8
CCC(CC)C(=O)NCc1c(C)nn(C)c1N1CCCN(C)CC1 | 0.295
O=C(OCCNc1ncccn1)c1ccc(Cl)s1 | -2.43
O=S(=O)(NCCn1cc(C2CCOC2)nn1)c1ccc(Cl)cc1 (stereo not given) | -4.89
CN(C)C(C(=O)NCCS(=O)(=O)N(C)C)c1cccc(F)c1 (stereo not given) | 2.73
Cc1ccc(OCCC(=O)N2CCC(c3nncn3C)CC2)c(C)c1 | -6.27
CN(C)c1ncc2c(n1)CCCC2NC(=O)c1ccsc1 (stereo not given) | 10
CC(C)c1nnc2n1CC(CNC/C=C/c1ccccc1)CC2 (stereo not given) | 3.76
CCn1nc2c(cc1=O)CN(Cc1nnc(C3CC3)o1)CC2 | -16.2
O=C(c1ccccc1O)N1CCn2c(nnc2C(F)(F)F)C1 | 14.6
COc1c(C)cnc(CN(C)C(=O)Nc2ccc3c(c2)CCO3)c1C | -0.921
CCNC(c1ccc(C(C)C)cc1)c1cccnc1 (stereo not given) | -1.66
CC(C)N1CCCC1c1nc(N(C)C)ncc1I (stereo not given) | -0.358
CCc1nc(CN2CCCN(C(=O)c3cccn3C)CC2)cs1 | 3.41
Cc1nc(CN2CCN(C(=O)CCC(=O)c3ccccc3)CC2)no1 | 3.7
O=C(CCC1CCCC1)NCCn1nc(C2CCNC2)c2nccnc21 (stereo not given) | 6.28
O=C(NCCc1nncn1C1CC1)c1cc2ccccn2c1 | -1.87
Cc1cnn(CC2CN(CCS(=O)(=O)c3ccccc3)CCO2)c1 (stereo not given) | -3.08
Cc1nc(COCc2cnc3n2CCN(CC2CCC2)C3C)cs1 (stereo not given) | -5.63
CC(C)Cn1cncc1CNC(=O)c1cccc(-n2cnnc2)c1 | -5.54
CN1CCN(C(=O)N2CCCC(c3nccn3CC3CCC3)C2)CC1 (stereo not given) | 6.64

SMILES | cytotoxicity at 10 µM [%]
CC(C)(C)c1nc(CN2CCc3onc(-c4cccc(F)c4)c3C2)no1 | 6.2
NC(=O)C1CCCN1C(=O)c1cccc2c1OCO2 (stereo not given) | -9.56
O=c1c(-c2ccnc(N3CCC[C@H]3CO)n2)cnc2sccn12 | -6.3
CS(=O)(=O)N1CC[C@H]2O[C@H](C(=O)NCCc3ccccn3)CC[C@H]21 | 8.5
Cc1nc(CN2CCCC(CCc3ccccc3C(F)(F)F)C2)no1 (stereo not given) | 2.79
CCNC(=O)N1CCC(Cc2cccc(C(N)=O)c2)C1 (stereo not given) | 2.92
Cc1cc(N2CCCC(O)CC2)n2nc(C)c(C)c2n1 (stereo not given) | 7.46
CC(C)C1CCCN1CC(=O)NCc1ccc(OCC(N)=O)cc1 (stereo not given) | 7.01
Cc1noc(C)c1C(=O)N1CCC(n2cccn2)CC1 | 3.82
COCCNC(C)c1ccc(-c2cccnc2)cc1 (stereo not given) | 2.7
COCc1ccc(CNc2cncc(-n3cccn3)n2)cc1 | 6
O=C1CCCN1CCCC(=O)N1CCCC(Cc2cccnc2)C1 (stereo not given) | -4.5
CCN(CC(C)C#N)C(=O)CNc1cc(Cl)ccc1C(N)=O (stereo not given) | 17.6
Cc1ccc(C(=O)N2CCc3ncnc(C)c3CC2)cn1 | 9.75
CN1C(=O)CC(c2cnn(C)c2)C12CCN(C(=O)C1CC=CC1)CC2 (stereo not given) | 5.84
Cc1ccccc1OC1CCN(CC(=O)Nc2c(C)nn(C)c2C)CC1 | 0.919
Cc1cccc(CN2C[C@@H]3OCCN(CC(=O)N(C)C)[C@@H]3C2)c1 | -110
Cc1nc(NCc2ccccn2)c2c(n1)c(C)nn2C | -1.02
Cc1csc2ncc(-c3ccnc(N4CCN(C)CC4)n3)c(=O)n12 | 9.43
CCc1nccn1C1CCCN(C(=O)c2cn3c(C)cccc3n2)C1 (stereo not given) | -14.5
CCN1CCC(NC(=O)CN2CCCC2Cn2cc(C)cn2)CC1 (stereo not given) | -8.84
CC(C)CNC(=O)[C@H]1CCS(=O)(=O)[C@@H]2CN(c3ncccn3)C[C@H]12 | -110
